Data reported in ChEMBL document CHEMBL1123677, “Structure-activity studies of 5-[[4-(4,5-dihydro-2-oxazolyl) phenoxy]alkyl]-3-methylisoxazoles: inhibitors of picornavirus uncoating” (J Med Chem, 1987).
Converted amounts (≈) assume the structure as drawn.

Legend:
[1] = Partition coefficient (logP); format: physicochemical; conditions: octanol/water
[2] = system: rhinovirus A2; experiment: Antirhinovirus activity was assessed and the maximum testable concentration that causes no apparent effects on the cell monolayers was determined against HRV-2 virus in vitro.; format: functional, human rhinovirus type 2
[3] = system: Human rhinovirus sp.; experiment: Mean of MIC's was determined for the five types of virus like HRV-2, HRV-1A,HRV-22,HRV-41 and HRV-50; format: functional
Procedure, shortened: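 MIC measured by plaque reduction against HRV-2 first. The value is the mean of the MICs across these five serotypes.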

[4] = system: rhinovirus A2; experiment: Expanded antirhinoviral activity against the rhinovirus serotype 2; format: functional, human rhinovirus type 2; conditions: Rhinovirus A
Procedure, shortened: (§1)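 Selected compounds were tested across a 15-serotype rhinovirus panel: the five secondary serotypes plus 10 more. An MIC was recorded for each serotype. MIC80, the concentration inhibiting 80% of serotypes tested, was also derived from this panel.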

[5] = system: rhinovirus A21; experiment: Expanded antirhinoviral activity against the rhinovirus serotype 21; format: functional; conditions: Rhinovirus A; procedure, shortened: as §1
[6] = system: rhinovirus A22; experiment: Expanded antirhinoviral activity against the rhinovirus serotype 22; format: functional; conditions: Rhinovirus A; procedure, shortened: as §1
[7] = system: rhinovirus A25; experiment: Expanded antirhinoviral activity against the rhinovirus serotype 25; format: functional; conditions: Rhinovirus A; procedure, shortened: as §1
[8] = system: rhinovirus A30; experiment: Expanded antirhinoviral activity against the rhinovirus serotype 30; format: functional; conditions: Rhinovirus A; procedure, shortened: as §1
[9] = system: rhinovirus A41; experiment: Expanded antirhinoviral activity against the rhinovirus serotype 41; format: functional; conditions: Rhinovirus A; procedure, shortened: as §1
[10] = system: rhinovirus A50; experiment: Expanded antirhinoviral activity against the rhinovirus serotype 50; format: functional; conditions: Rhinovirus A; procedure, shortened: as §1
[11] = system: rhinovirus B6; experiment: Expanded antirhinoviral activity against the rhinovirus serotype 6; format: functional; conditions: Rhinovirus B; procedure, shortened: as §1
[12] = system: rhinovirus A67; experiment: Expanded antirhinoviral activity against the rhinovirus serotype 67; format: functional; conditions: Rhinovirus A; procedure, shortened: as §1
[13] = system: rhinovirus B86; experiment: Expanded antirhinoviral activity against the rhinovirus serotype 86; format: functional; conditions: Rhinovirus B; procedure, shortened: as §1
[14] = system: rhinovirus A89; experiment: Expanded antirhinoviral activity against the rhinovirus serotype 89; format: functional, human rhinovirus type 89; conditions: Rhinovirus A; procedure, shortened: as §1
[15] = system: rhinovirus B14; experiment: Expanded antirhinoviral activity against the rhinovirus serotype 14; format: functional, human rhinovirus type 14; conditions: Rhinovirus B; procedure, shortened: as §1
[16] = system: rhinovirus A15; experiment: Expanded antirhinoviral activity against the rhinovirus serotype 15; format: functional; conditions: Rhinovirus A; procedure, shortened: as §1
[17] = system: rhinovirus A1B; experiment: Expanded antirhinoviral activity against the rhinovirus serotype 1B; format: functional, human rhinovirus type 1b; conditions: Rhinovirus A; procedure, shortened: as §1
[18] = system: Human rhinovirus 1A; experiment: Expanded antirhinoviral activity against the rhinovirus serotype 1A; format: functional; procedure, shortened: as §1
[19] = system: rhinovirus A2; experiment: Antiviral activity determined by ability to inhibit the HRV-2( human rhinovirus type -2) virus by plaque reduction assay in vitro; format: functional; conditions: Rhinovirus A
Procedure, shortened: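 Plaque reduction assay against human rhinovirus type 2 (HRV-2), following an earlier reported method. The value is the MIC, the minimum inhibitory concentration.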

[20] = system: human rhinovirus (15-serotype panel); experiment: Antirhinovirus activity was determined by the ability to inhibit the growth of 80% of a panel of 15 human rhinovirus serotypes

logP [1]: 3.49
MIC [3]: 0.7 µM (≈ 0.252 µg/mL)
MIC [4]: 0.06 µM (≈ 0.0216 µg/mL)
MIC [5]: 0.06 µM (≈ 0.0216 µg/mL)
MIC [6]: 0.1 µM (≈ 0.0359 µg/mL)
MIC [7]: 1.9 µM (≈ 0.683 µg/mL)
MIC [8]: 0.1 µM (≈ 0.0359 µg/mL)
MIC [9]: 2 µM (≈ 0.719 µg/mL)
MIC [10]: 0.2 µM (≈ 0.0719 µg/mL)
MIC [11]: 1.6 µM (≈ 0.575 µg/mL)
MIC [12]: 0.2 µM (≈ 0.0719 µg/mL)
MIC [13]: 2 µM (≈ 0.719 µg/mL)
MIC [14]: 0.06 µM (≈ 0.0216 µg/mL)
MIC [15]: 1.8 µM (≈ 0.647 µg/mL)
MIC [16]: 0.3 µM (≈ 0.108 µg/mL)
MIC [17]: 0.2 µM (≈ 0.0719 µg/mL)
MIC [18]: 0.9 µM (≈ 0.323 µg/mL)
MIC [19]: 0.04 µM (≈ 0.0144 µg/mL)
MIC80 [20]: 1.8 µM (≈ 0.647 µg/mL)
Structure (SMILES): Cc1cc(CCCCCOc2ccc(C3=NCCO3)cc2[N+](=O)[O-])on1
MTL [2]: 3.9 µM
